Laboratory results: ChEMBL document CHEMBL5030505, “Assessment of NR4A Ligands That Directly Bind and Modulate the Orphan Nuclear Receptor Nurr1” (J Med Chem, 2020)

Experiments:
Type in all cases: cell-based
[1] = biological target: Nuclear receptor subfamily 4 group A member 2 (Homo sapiens) (UniProt P43354); test: Modulation of full length human Nurr1 expressed in PC12 cells co-transfected with luciferase reporter plasmid harboring NurRE response element assessed as increase in luciferase activity incubated for 18 hrs by luciferase reporter-gene assay; conditions: PC-12, filed as modulator
Procedure, shortened: (§1)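 Here PC12 cells (FK-12 medium, 15% horse serum, 2.5% FBS, 37°C, 5% CO2) received full-length Nurr1 (2 μg) without RXRα, plus 3xNBRE- or 3xNurRE-luciferase reporter (6 μg), for 18 h. Cells were replated at 10,000/well for 4 h, then treated with ligand or vehicle in quadruplicate for 18 h. Luciferase luminescence was normalized to vehicle-treated cells. Results are mean ± s.e.m. (n=4) from 2 independent experiments, with one-way ANOVA against vehicle.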

[2] = biological target: Nuclear receptor subfamily 4immunitygroup A member 1 (Homo sapiens) (UniProt P22736); test: Modulation of full length human Nur77 expressed in SK-N-BE(2) cells co-transfected with luciferase reporter plasmid harboring NBRE response element assessed as increase in luciferase activity incubated for 18 by luciferase reporter gene assay; conditions: SKNBE2, filed as modulator, time 18.0 hrs
Procedure, shortened: (§2)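 Cells seeded at 1.5 million per 10-cm dish. Next day they were transfected (Lipofectamine 2000) with full-length Nur77 or NOR-1 expression plasmid, either alone (2 μg) or 1 μg plus full-length RXRα (1 μg), and 3xNBRE- or 3xNurRE-luciferase reporter (6 μg), 18 h. Cells replated at 10,000/well, 4 h, then ligand dose response added in quadruplicate for 18 h. Luciferase luminescence read.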

[3] = biological target: Nuclear receptor subfamily 4 group A member 2 (Homo sapiens) (UniProt P43354); test: Modulation of full length human Nurr1 expressed in SKNBE(2) cells co-transfected with luciferase reporter plasmid harboring NurRE response element assessed as increase in luciferase activity incubated for 18 hrs by luciferase reporter-gene assay; conditions: SKNBE2, filed as modulator
Procedure, shortened: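 Transfection of SK-N-BE(2)-C cells (1:1 EMEM/F12, 10% FBS, 37°C, 5% CO2) used full-length Nurr1 alone (2 μg, no RXRα) with 3xNBRE- or 3xNurRE-luciferase reporter (6 μg) for 18 h. Cells were replated at 10,000/well for 4 h, then exposed to ligand or vehicle in quadruplicate for 18 h. Luminescence was expressed as fold over vehicle, as mean ± s.e.m. (n=4) from 2 independent experiments, one-way ANOVA against vehicle.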

[4] = biological target: Nuclear receptor subfamily 4 group A member 2 (Homo sapiens) (UniProt P43354); test: Modulation of full length human Nurr1 expressed in PC12 cells co-transfected with RXRalpha and luciferase reporter plasmid harboring NBRE response element assessed as increase in luciferase activity incubated for 18 hrs by luciferase reporter-gene assay; conditions: PC-12, filed as modulator
Procedure, shortened: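 PC12 cells were grown at 37°C and 5% CO2 in […] medium with 15% horse serum and 2.5% FBS. They were transfected with full-length Nurr1 (1 μg) plus full-length RXRα (1 μg) and 3xNBRE- or 3xNurRE-luciferase reporter (6 μg) for 18 h, then replated at 10,000 cells/well for 4 h. Ligand or vehicle (water, ethanol or DMSO) was added in quadruplicate for 18 h. Luminescence was read as fold change over vehicle. Results are mean ± s.e.m., n=4, from 2 independent experiments, analysed by one-way ANOVA against vehicle.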

[5] = biological target: Nuclear receptor subfamily 4immunitygroup A member 1 (Homo sapiens) (UniProt P22736); test: Modulation of full length human Nur77 expressed in SK-N-BE(2) cells co-transfected with RXRalpha and luciferase reporter plasmid harboring NBRE response element assessed as increase in luciferase activity incubated for 18 by luciferase reporter gene assay; conditions: SKNBE2, filed as modulator, time 18.0 hrs; procedure, shortened: as §2
[6] = biological target: Nuclear receptor subfamily 4 group A member 2 (Homo sapiens) (UniProt P43354); test: Modulation of full length human Nurr1 expressed in HEK293T cells co-transfected with luciferase reporter plasmid harboring NBRE response element assessed as increase in luciferase activity incubated for 18 hrs by luciferase reporter-gene assay; conditions: filed as modulator
Procedure, shortened: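 Full-length Nurr1 plasmid, alone (2 μg) or 1 μg plus full-length RXRα (1 μg), cotransfected with 3xNBRE- or 3xNurRE-luciferase reporter (6 μg) using Lipofectamine 2000, 18 h. Cells replated at 10,000/well for 4 h. Four ligand concentrations, or vehicle (water, ethanol or DMSO), added in quadruplicate for 18 h. Luciferase read. Fold change vs vehicle, mean ± s.e.m., one-way ANOVA vs vehicle.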

[7] = biological target: Nuclear receptor subfamily 4 group A member 3 (Homo sapiens) (UniProt Q92570); test: Modulation of full length human NOR1 expressed in SK-N-BE(2) cells co-transfected with RXRalpha and luciferase reporter plasmid harboring NurRE response element assessed as increase in luciferase activity incubated for 18 by luciferase reporter gene assay; conditions: SKNBE2, filed as modulator, time 18.0 hrs; procedure, shortened: as §2
[8] = biological target: Nuclear receptor subfamily 4 group A member 2 (Homo sapiens) (UniProt P43354); test: Modulation of full length human Nurr1 expressed in PC12 cells co-transfected with luciferase reporter plasmid harboring NBRE response element assessed as increase in luciferase activity incubated for 18 hrs by luciferase reporter-gene assay; conditions: PC-12, filed as modulator; procedure, shortened: as §1
[9] = biological target: Nuclear receptor subfamily 4 group A member 2 (Homo sapiens) (UniProt P43354); test: Modulation of full length human Nurr1 expressed in SKNBE(2) cells co-transfected with RXRalpha and luciferase reporter plasmid harboring NBRE response element assessed as increase in luciferase activity incubated for 18 hrs by luciferase reporter-gene assay; conditions: SKNBE2, filed as modulator
Procedure, shortened: (§3)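 SK-N-BE(2)-C cells were kept in 1:1 EMEM/F12 with 10% FBS at 37°C and 5% CO2. They were cotransfected with full-length Nurr1 (1 μg), full-length RXRα (1 μg) and 3xNBRE- or 3xNurRE-luc reporter (6 μg) for 18 h, replated at 10,000 cells/well for 4 h, and then treated with ligand or vehicle in quadruplicate for 18 h. The readout was luciferase luminescence as fold over vehicle, reported as mean ± s.e.m. (n=4) from 2 independent experiments, one-way ANOVA.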

[10] = biological target: Nuclear receptor subfamily 4 group A member 3 (Homo sapiens) (UniProt Q92570); test: Modulation of full length human NOR1 expressed in SK-N-BE(2) cells co-transfected with luciferase reporter plasmid harboring NurRE response element assessed as increase in luciferase activity incubated for 18 by luciferase reporter gene assay; conditions: SKNBE2, filed as modulator, time 18.0 hrs; procedure, shortened: as §2
[11] = biological target: Nuclear receptor subfamily 4immunitygroup A member 1 (Homo sapiens) (UniProt P22736); test: Modulation of full length human Nur77 expressed in PC12 cells co-transfected with luciferase reporter plasmid harboring NBRE response element assessed as increase in luciferase activity incubated for 18 by luciferase reporter gene assay; conditions: PC-12, filed as modulator, time 18.0 hrs; procedure, shortened: as §2
[12] = biological target: Nuclear receptor subfamily 4 group A member 2 (Homo sapiens) (UniProt P43354); test: Modulation of full length human Nurr1 expressed in SKNBE(2) cells co-transfected with RXRalpha and luciferase reporter plasmid harboring NurRE response element assessed as increase in luciferase activity incubated for 18 hrs by luciferase reporter-gene assay; conditions: SKNBE2, filed as modulator; procedure, shortened: as §3
[13] = biological target: Nuclear receptor subfamily 4immunitygroup A member 1 (Homo sapiens) (UniProt P22736); test: Modulation of full length human Nur77 expressed in HEK293 cells co-transfected with luciferase reporter plasmid harboring NBRE response element assessed as increase in luciferase activity incubated for 18 hrs by luciferase reporter gene assay; conditions: filed as modulator; procedure, shortened: as §2
[14] = biological target: Nuclear receptor subfamily 4 group A member 3 (Homo sapiens) (UniProt Q92570); test: Modulation of full length human NOR1 expressed in HEK293T cells co-transfected with RXRalpha luciferase reporter plasmid harboring NurRE response element assessed as increase in luciferase activity incubated for 18 hrs by luciferase reporter gene assay; conditions: filed as modulator
Procedure, shortened: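 Full-length NOR-1 plasmid was transfected via Lipofectamine 2000, either alone (2 μg) or at 1 μg with full-length RXRα (1 μg). It was paired with a 3xNBRE or 3xNurRE luciferase reporter (6 μg), 8 μg total DNA, for 18 h. Cells were replated at 10,000/well for 4 h, then given a full ligand dose response or vehicle in quadruplicate for 18 h. Luciferase was read; no EC50/IC50 was fitted.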

[15] = biological target: Nuclear receptor subfamily 4immunitygroup A member 1 (Homo sapiens) (UniProt P22736); test: Modulation of full length human Nur77 expressed in PC12 cells co-transfected with luciferase reporter plasmid harboring NurRE response element assessed as increase in luciferase activity incubated for 18 by luciferase reporter gene assay; conditions: PC-12, filed as modulator, time 18.0 hrs; procedure, shortened: as §2

Measured: Activity

Nuclear receptor subfamily 4immunitygroup A member 1 (Homo sapiens), sequence (P22736 whole entry): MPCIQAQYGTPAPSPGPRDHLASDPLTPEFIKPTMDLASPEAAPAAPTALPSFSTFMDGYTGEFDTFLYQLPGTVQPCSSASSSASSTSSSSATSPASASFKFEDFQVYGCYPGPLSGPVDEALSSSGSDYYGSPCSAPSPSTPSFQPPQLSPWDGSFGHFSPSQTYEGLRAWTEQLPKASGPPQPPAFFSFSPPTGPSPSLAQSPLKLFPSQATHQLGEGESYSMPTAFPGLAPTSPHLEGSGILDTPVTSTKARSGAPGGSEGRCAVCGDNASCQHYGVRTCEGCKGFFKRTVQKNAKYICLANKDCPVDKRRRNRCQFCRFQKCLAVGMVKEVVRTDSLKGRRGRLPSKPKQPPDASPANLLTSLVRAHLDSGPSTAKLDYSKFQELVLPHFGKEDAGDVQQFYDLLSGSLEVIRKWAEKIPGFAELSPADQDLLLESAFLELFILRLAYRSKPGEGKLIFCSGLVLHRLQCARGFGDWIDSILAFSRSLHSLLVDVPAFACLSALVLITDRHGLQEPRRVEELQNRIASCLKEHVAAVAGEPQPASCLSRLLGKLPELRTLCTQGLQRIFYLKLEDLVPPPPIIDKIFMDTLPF
Nuclear receptor subfamily 4 group A member 3 (Homo sapiens), sequence (Q92570 whole entry): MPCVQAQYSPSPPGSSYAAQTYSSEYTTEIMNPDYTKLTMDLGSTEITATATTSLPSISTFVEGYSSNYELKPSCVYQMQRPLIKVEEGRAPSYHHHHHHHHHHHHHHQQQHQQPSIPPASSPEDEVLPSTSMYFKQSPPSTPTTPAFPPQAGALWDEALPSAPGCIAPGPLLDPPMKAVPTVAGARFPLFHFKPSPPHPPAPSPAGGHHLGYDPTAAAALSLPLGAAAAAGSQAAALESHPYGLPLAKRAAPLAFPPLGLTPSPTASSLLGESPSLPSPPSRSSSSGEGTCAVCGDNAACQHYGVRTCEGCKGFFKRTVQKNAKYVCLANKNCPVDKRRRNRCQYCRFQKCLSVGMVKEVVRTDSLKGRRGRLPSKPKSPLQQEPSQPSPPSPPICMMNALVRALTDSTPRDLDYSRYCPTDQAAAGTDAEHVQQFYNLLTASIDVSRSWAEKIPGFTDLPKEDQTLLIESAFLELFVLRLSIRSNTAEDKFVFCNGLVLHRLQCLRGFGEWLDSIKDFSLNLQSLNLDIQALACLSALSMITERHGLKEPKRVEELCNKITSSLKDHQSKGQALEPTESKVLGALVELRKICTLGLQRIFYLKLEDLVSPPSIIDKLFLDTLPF
Nuclear receptor subfamily 4 group A member 2 (Homo sapiens), sequence (P43354 whole entry): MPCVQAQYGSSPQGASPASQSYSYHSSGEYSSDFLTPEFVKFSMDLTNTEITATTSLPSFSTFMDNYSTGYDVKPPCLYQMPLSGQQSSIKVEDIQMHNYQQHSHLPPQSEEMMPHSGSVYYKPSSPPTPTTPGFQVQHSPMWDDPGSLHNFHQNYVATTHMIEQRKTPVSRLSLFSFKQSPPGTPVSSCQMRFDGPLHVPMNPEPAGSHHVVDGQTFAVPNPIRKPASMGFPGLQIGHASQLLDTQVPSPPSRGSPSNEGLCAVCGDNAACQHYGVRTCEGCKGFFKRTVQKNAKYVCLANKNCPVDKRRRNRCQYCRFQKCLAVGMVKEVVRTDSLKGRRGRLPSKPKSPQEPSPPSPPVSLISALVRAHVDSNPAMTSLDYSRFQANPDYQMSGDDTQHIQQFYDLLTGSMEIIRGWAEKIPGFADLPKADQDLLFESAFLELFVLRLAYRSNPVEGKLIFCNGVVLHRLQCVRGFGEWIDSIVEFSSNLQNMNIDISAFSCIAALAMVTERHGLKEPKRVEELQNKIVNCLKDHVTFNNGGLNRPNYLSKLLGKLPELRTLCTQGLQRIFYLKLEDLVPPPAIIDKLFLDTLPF

CCN(CC)CCCC(C)Nc1ccnc2cc(Cl)ccc12 (stereo not given) [CHLOROQUINE]
active: [1] Dose-Dependent Effect | [2] Dose-Dependent Effect | [3] Dose-Dependent Effect | [4] Dose-Dependent Effect | [5] Dose-Dependent Effect | [6] Dose-Dependent Effect | [7] Dose-Dependent Effect | [8] Dose-Dependent Effect | [9] Dose-Dependent Effect | [10] Dose-Dependent Effect | [11] Dose-Dependent Effect | [12] Dose-Dependent Effect | [13] Dose-Dependent Effect | [14] Dose-Dependent Effect | [15] Dose-Dependent Effect

CCCCCCCC(=O)c1c(O)cc(O)cc1CC(=O)OCC [CYTOSPORONE B]
active: [1] Dose-Dependent Effect | [2] Dose-Dependent Effect | [3] Dose-Dependent Effect | [4] Dose-Dependent Effect | [5] Dose-Dependent Effect | [6] Dose-Dependent Effect | [7] Dose-Dependent Effect | [8] Dose-Dependent Effect | [9] Dose-Dependent Effect | [10] Dose-Dependent Effect | [11] Dose-Dependent Effect | [12] Dose-Dependent Effect | [13] Dose-Dependent Effect | [14] Dose-Dependent Effect | [15] Dose-Dependent Effect

CCN(CC)Cc1cc(Nc2ccnc3cc(Cl)ccc23)ccc1O [AMODIAQUINE]
active: [1] Dose-Dependent Effect | [2] Dose-Dependent Effect | [3] Dose-Dependent Effect | [4] Dose-Dependent Effect | [5] Dose-Dependent Effect | [6] Dose-Dependent Effect | [7] Dose-Dependent Effect | [8] Dose-Dependent Effect | [9] Dose-Dependent Effect | [10] Dose-Dependent Effect | [11] Dose-Dependent Effect | [12] Dose-Dependent Effect | [13] Dose-Dependent Effect | [14] Dose-Dependent Effect | [15] Dose-Dependent Effect
